Test results reported in ChEMBL document CHEMBL4689842, “EUbOPEN Chemogenomics Library wave 1” (2021).

Test system: Fibroblast
Test: Multiplex assay against human fibroblast
Assay type: toxicity, cell-based
In short: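 On a CQ1 microscope at 37°C and 5% CO2, live cells were imaged after compound addition. They had been stained at seeding with Hoechst33342, BioTracker Green Microtubule Cytoskeleton Dye, MitoTracker Red and Annexin V Alexa Fluor 680. CellPathfinder machine-learning gating assigned cells to Hoechst high-intensity objects or normal cells, normal cells to healthy, pyknosed or fragmented nuclei, and pyknosed cells to mitotic or apoptotic. Tubulin, mitochondrial-mass and membrane-permeability phenotypes are per cents of healthy-nucleus cells.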

[1] = 12 h, 1 µM, compound concentration 1 uM, replicate 1
[2] = 12 h, 1 µM, compound concentration 1 uM, replicate 2
[3] = 12 h, 10 µM, compound concentration 10 uM, replicate 1
[4] = 12 h, 10 µM, compound concentration 10 uM, replicate 2
[5] = 24 h, 1 µM, compound concentration 1 uM, replicate 1
[6] = 24 h, 1 µM, compound concentration 1 uM, replicate 2
[7] = 24 h, 10 µM, compound concentration 10 uM, replicate 1
[8] = 24 h, 10 µM, compound concentration 10 uM, replicate 2
[9] = 48 h, 1 µM, compound concentration 1 uM, replicate 1
[10] = 48 h, 1 µM, compound concentration 1 uM, replicate 2
[11] = 48 h, 10 µM, compound concentration 10 uM, replicate 1
[12] = 48 h, 10 µM, compound concentration 10 uM, replicate 2

SMILES: CC(C)[C@H](CO)Nc1nc(Nc2cccc(Cl)c2)c2ncn(C(C)C)c2n1 [PURVALANOLA]
- Population Apoptotic (%) [1]: 65%
- Population Fragmented Nuclei (%) [1]: 30%
- Population Healthy Nuclei (%) [1]: 39%
- Population Hoechst High Intensity Objects (%) [1]: 17%
- Population Membrane Permeable-Phenotype (%) [1]: 20%
- Population Mitochondria Different-Phenotype (%) [1]: 7%
- Population Mitotic Cells (%) [1]: 35%
- Population Normal (%) [1]: 82%
- Population Pyknosed Nuclei (%) [1]: 30%
- Population Tubulin-Different-Phenotype (%) [1]: 48%
- Total Cell Count [1]: 241
- Population Apoptotic (%) [2]: 50%
- Population Fragmented Nuclei (%) [2]: 8%
- Population Healthy Nuclei (%) [2]: 88%
- Population Hoechst High Intensity Objects (%) [2]: 10%
- Population Membrane Permeable-Phenotype (%) [2]: 7%
- Population Mitochondria Different-Phenotype (%) [2]: 21%
- Population Mitotic Cells (%) [2]: 50%
- Population Normal (%) [2]: 89%
- Population Pyknosed Nuclei (%) [2]: 3%
- Population Tubulin-Different-Phenotype (%) [2]: 15%
- Total Cell Count [2]: 111
- Population Apoptotic (%) [3]: 65%
- Population Fragmented Nuclei (%) [3]: 24%
- Population Healthy Nuclei (%) [3]: 38%
- Population Hoechst High Intensity Objects (%) [3]: 17%
- Population Membrane Permeable-Phenotype (%) [3]: 10%
- Population Mitochondria Different-Phenotype (%) [3]: 54%
- Population Mitotic Cells (%) [3]: 34%
- Population Normal (%) [3]: 82%
- Population Pyknosed Nuclei (%) [3]: 36%
- Population Tubulin-Different-Phenotype (%) [3]: 95%
- Total Cell Count [3]: 143
- Population Apoptotic (%) [4]: 83%
- Population Fragmented Nuclei (%) [4]: 13%
- Population Healthy Nuclei (%) [4]: 79%
- Population Hoechst High Intensity Objects (%) [4]: 7%
- Population Membrane Permeable-Phenotype (%) [4]: 23%
- Population Mitochondria Different-Phenotype (%) [4]: 95%
- Population Mitotic Cells (%) [4]: 16%
- Population Normal (%) [4]: 92%
- Population Pyknosed Nuclei (%) [4]: 6%
- Population Tubulin-Different-Phenotype (%) [4]: 98%
- Total Cell Count [4]: 66
- Population Apoptotic (%) [5]: 48%
- Population Fragmented Nuclei (%) [5]: 32%
- Population Healthy Nuclei (%) [5]: 49%
- Population Hoechst High Intensity Objects (%) [5]: 18%
- Population Membrane Permeable-Phenotype (%) [5]: 24%
- Population Mitochondria Different-Phenotype (%) [5]: 7%
- Population Mitotic Cells (%) [5]: 51%
- Population Normal (%) [5]: 81%
- Population Pyknosed Nuclei (%) [5]: 18%
- Population Tubulin-Different-Phenotype (%) [5]: 60%
- Total Cell Count [5]: 248
- Population Apoptotic (%) [6]: 60%
- Population Fragmented Nuclei (%) [6]: 8%
- Population Healthy Nuclei (%) [6]: 83%
- Population Hoechst High Intensity Objects (%) [6]: 6%
- Population Membrane Permeable-Phenotype (%) [6]: 5%
- Population Mitochondria Different-Phenotype (%) [6]: 23%
- Population Mitotic Cells (%) [6]: 40%
- Population Normal (%) [6]: 93%
- Population Pyknosed Nuclei (%) [6]: 8%
- Population Tubulin-Different-Phenotype (%) [6]: 9%
- Total Cell Count [6]: 157
- Population Apoptotic (%) [7]: 72%
- Population Fragmented Nuclei (%) [7]: 26%
- Population Healthy Nuclei (%) [7]: 47%
- Population Hoechst High Intensity Objects (%) [7]: 20%
- Population Membrane Permeable-Phenotype (%) [7]: 16%
- Population Mitochondria Different-Phenotype (%) [7]: 63%
- Population Mitotic Cells (%) [7]: 27%
- Population Normal (%) [7]: 79%
- Population Pyknosed Nuclei (%) [7]: 25%
- Population Tubulin-Different-Phenotype (%) [7]: 94%
- Total Cell Count [7]: 145
- Population Apoptotic (%) [8]: 80%
- Population Fragmented Nuclei (%) [8]: 16%
- Population Healthy Nuclei (%) [8]: 65%
- Population Hoechst High Intensity Objects (%) [8]: 8%
- Population Membrane Permeable-Phenotype (%) [8]: 50%
- Population Mitochondria Different-Phenotype (%) [8]: 100%
- Population Mitotic Cells (%) [8]: 20%
- Population Normal (%) [8]: 91%
- Population Pyknosed Nuclei (%) [8]: 17%
- Population Tubulin-Different-Phenotype (%) [8]: 100%
- Total Cell Count [8]: 66
- Population Apoptotic (%) [9]: 60%
- Population Fragmented Nuclei (%) [9]: 39%
- Population Healthy Nuclei (%) [9]: 51%
- Population Hoechst High Intensity Objects (%) [9]: 19%
- Population Membrane Permeable-Phenotype (%) [9]: 23%
- Population Mitochondria Different-Phenotype (%) [9]: 4%
- Population Mitotic Cells (%) [9]: 40%
- Population Normal (%) [9]: 80%
- Population Pyknosed Nuclei (%) [9]: 9%
- Population Tubulin-Different-Phenotype (%) [9]: 49%
- Total Cell Count [9]: 203
- Population Apoptotic (%) [10]: 50%
- Population Fragmented Nuclei (%) [10]: 23%
- Population Healthy Nuclei (%) [10]: 73%
- Population Hoechst High Intensity Objects (%) [10]: 8%
- Population Membrane Permeable-Phenotype (%) [10]: 16%
- Population Mitochondria Different-Phenotype (%) [10]: 0%
- Population Mitotic Cells (%) [10]: 50%
- Population Normal (%) [10]: 91%
- Population Pyknosed Nuclei (%) [10]: 2%
- Population Tubulin-Different-Phenotype (%) [10]: 34%
- Total Cell Count [10]: 74
- Population Apoptotic (%) [11]: 85%
- Population Fragmented Nuclei (%) [11]: 32%
- Population Healthy Nuclei (%) [11]: 49%
- Population Hoechst High Intensity Objects (%) [11]: 17%
- Population Membrane Permeable-Phenotype (%) [11]: 11%
- Population Mitochondria Different-Phenotype (%) [11]: 79%
- Population Mitotic Cells (%) [11]: 15%
- Population Normal (%) [11]: 82%
- Population Pyknosed Nuclei (%) [11]: 18%
- Population Tubulin-Different-Phenotype (%) [11]: 92%
- Total Cell Count [11]: 131
- Population Apoptotic (%) [12]: 50%
- Population Fragmented Nuclei (%) [12]: 37%
- Population Healthy Nuclei (%) [12]: 60%
- Population Hoechst High Intensity Objects (%) [12]: 18%
- Population Membrane Permeable-Phenotype (%) [12]: 7%
- Population Mitochondria Different-Phenotype (%) [12]: 59%
- Population Mitotic Cells (%) [12]: 50%
- Population Normal (%) [12]: 81%
- Population Pyknosed Nuclei (%) [12]: 2%
- Population Tubulin-Different-Phenotype (%) [12]: 96%
- Total Cell Count [12]: 117
